Measured values collected from several papers.
Compare with care: the assays were run in different laboratories.
Target: MAP kinase-activated protein kinase 5 (MAPKAPK5, Homo sapiens, UniProt Q8IW41)
Sequence (Q8IW41 1-473, as in one of the studies): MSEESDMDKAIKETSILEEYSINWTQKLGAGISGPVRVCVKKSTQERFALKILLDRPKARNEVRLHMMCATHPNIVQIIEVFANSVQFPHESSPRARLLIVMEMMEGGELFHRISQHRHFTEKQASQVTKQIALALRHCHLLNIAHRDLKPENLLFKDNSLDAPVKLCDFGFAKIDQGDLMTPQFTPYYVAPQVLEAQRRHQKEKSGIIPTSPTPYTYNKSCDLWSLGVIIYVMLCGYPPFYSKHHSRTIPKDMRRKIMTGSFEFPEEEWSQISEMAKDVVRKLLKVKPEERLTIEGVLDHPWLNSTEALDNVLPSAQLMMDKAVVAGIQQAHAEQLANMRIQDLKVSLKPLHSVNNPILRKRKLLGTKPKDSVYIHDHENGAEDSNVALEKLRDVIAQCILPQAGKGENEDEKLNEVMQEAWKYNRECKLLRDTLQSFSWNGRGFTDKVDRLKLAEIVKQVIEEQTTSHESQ

test	setting	endpoint	value	SMILES
cell-free assay, competition with immobilised ligand	1 µM	remaining binding	100%	CN([C@@H]1CCc2c(CC(=O)O)c3cc(S(C)(=O)=O)ccc3n2C1)S(=O)(=O)c1ccc(F)cc1
enzyme activity, inhibitor	0.1 µM	activity vs control	103%	Cc1cc(NC(=O)c2cccc3cc(-c4cccc5[nH]nc(N)c45)ccc23)ccc1F
cell-free assay	0.5 µM	remaining signal	92.4%	O=C1Nc2ccc(Cl)cc2C1=Cc1cc(Cl)c(O)c(Cl)c1
enzyme activity, inhibitor	10 µM	remaining activity	77%	Oc1cccc(-c2nc(N3CCOCC3)c3oc4ncccc4c3n2)c1
enzyme activity, inhibitor	1 µM	remaining activity	89%	COc1cc(Cl)c(C(=O)N[C@@H](CN[C@H]2CC[C@@H](N)CC2)Cc2ccc(C#N)cc2)cc1-c1ccc(CN[C@H](C)c2ccc(C)cc2)o1
enzyme activity, inhibitor	0.4 µM	inhibition	0%	CNCc1ccc(-c2cc(-c3nc(-c4ccc(S(=O)(=O)C(C)C)cc4)cnc3N)on2)cc1
cell-free assay	0.5 µM	remaining signal	87.5%	COc1ccc(COc2ccc(Cc3cnc(N)nc3N)cc2OC)cc1
enzyme activity, inhibitor	1 µM	inhibition	< 10%	CCCS(=O)(=O)Nc1ccc(F)c(C(=O)c2c[nH]c3ncc(-c4ccc(Cl)cc4)cc23)c1F
cell-free assay, competition with immobilised ligand	1 µM	remaining binding	94%	Cc1nc(C2CCN(C(=O)c3ccc(OC(F)(F)F)cc3N)CC2)c2ncc(N3CCN(C)CC3)cc2n1
enzyme activity, inhibitor, radiometric	1 µM	remaining activity	78%	COc1cc(Nc2cnc(C#N)c(O[C@H](C)CN(C)C)n2)ncc1-c1cnn(C)c1
enzyme activity, inhibitor	10 µM	inhibition	66%	CNC(=O)c1cc(Oc2ccc(NC(=O)Nc3ccc(Cl)c(C(F)(F)F)c3)cc2)ccn1
enzyme activity, inhibitor	0.1 µM	inhibition	-8%	CC/C(=N\NC(=O)NCc1cccc(O)c1)c1ccc(O)c(C)c1O
enzyme activity, inhibitor, radiometric	2 µM	inhibition	15.2%	Cn1cnc(Br)c1C1=CN(c2ncnc3[nH]cnc23)CCS1
cell-free assay, competition with immobilised ligand	1 µM	remaining binding	100%	Cc1cc(-n2nc(Cc3cc(F)cc(C(F)(F)F)c3)nc2C)ccc1C(N)=O
enzyme activity, inhibitor	10 µM	remaining activity	104%	CCN(CC)c1ccc(C2=NNC(=O)CC2C)cc1[N+](=O)[O-] (stereo not drawn)
enzyme activity, inhibitor	1 µM	inhibition	3%	COc1cc2ncnc(Nc3ccc(Oc4ccccc4)cc3C)c2cc1OC
cell-free assay, competition with immobilised ligand	1 µM	remaining binding	92%	Nc1cnc(N2CCc3cc(S(=O)(=O)Nc4c(F)cc(Cl)cc4F)cc(N4CCCC4=O)c32)nc1

test	setting	endpoint	value	SMILES
cell-free assay	0.5 µM	remaining signal	102%	Oc1ccc(-c2nc(-c3ccncc3)c(-c3ccc(F)cc3)[nH]2)cc1
enzyme activity, inhibitor	1 µM	inhibition	-14%	CN1CC(Oc2cnc(C#N)cc2-c2ccn3nc(NC(=O)C4CC4)cc3c2)C1
cell-free assay	10 µM	remaining signal	77%	Cc1ccc(NC(=O)c2ccc(C)c(C(F)(F)F)c2)cc1C#Cc1nn(C2CCC(O)CC2)c2ncnc(N)c12 (stereo not drawn)
cell-free assay, competition with immobilised ligand	1 µM	remaining binding	100%	CC1=C(C#N)C(c2ccc3c(c2)c(NC(=O)c2ccccc2C)nn3C)C(C#N)=C(C)N1
enzyme activity, inhibitor	5 µM	remaining activity	99.7%	O=C(Nc1cnn(-c2csc(C(=O)NC3COC3)c2)c1)Nc1c(F)cccc1Cl
cell-free assay, competition with immobilised ligand	1 µM	remaining binding	82%	CNC(=O)Nc1ccc2c(c1)CC[C@@]21OC(=O)N(CC(=O)N(Cc2ccc(F)cc2)[C@@H](C)C(F)(F)F)C1=O
enzyme activity, inhibitor	1 µM	activity vs control	101%	COc1cc(/C=C/C(=O)CC(=O)/C=C/c2ccc(O)c(OC)c2)ccc1O
enzyme activity, inhibitor, radiometric	1 µM	remaining activity	37%	CC(C)(C)c1nc(-c2cccc(NS(=O)(=O)c3c(F)cccc3F)c2F)c(-c2ccnc(N)n2)s1
enzyme activity, inhibitor, radiometric	5 µM	activity vs control	85%	FC(F)(F)Oc1cccc(-c2cnc3ccc(-c4ccncc4)nn23)c1
enzyme activity, inhibitor	10 µM	remaining activity	63%	Nc1nc(Nc2ccccc2)sc1C(=O)c1c(F)cccc1F
cell-free assay	0.5 µM	remaining signal	93.4%	O=C1NC(=O)c2cc(Nc3ccc(F)cc3)c(Nc3ccc(F)cc3)cc21
cell-free assay, competition with immobilised ligand	1 µM	remaining binding	96%	CN(C)c1ncnc(-c2ccc3nc(Nc4cc(CN5CCN(C(=O)CC(F)(F)F)CC5)ccn4)[nH]c3c2)c1Cl
enzyme activity, inhibitor	23.5 nM	remaining activity	84%	Cc1ccc(C(=O)Nc2ccc(CN3CCN(C)CC3)c(C(F)(F)F)c2)cc1C#Cc1cnc2cccnn12
cell-free assay, competition with immobilised ligand	1 µM	remaining binding	100%	CO[C@@H](C)c1c(Nc2ccc([C@@H](N(C)C(=O)C3CCS(=O)(=O)CC3)C(F)(F)F)cc2)cnc2cc(Cl)nn12
enzyme activity, inhibitor	10 µM	remaining activity	82%	FC(F)c1nc2ccccc2n1-c1nc(N2CCOCC2)nc(N2CCOCC2)n1
enzyme activity, inhibitor	0.3 µM	inhibition	-3%	Cc1ccc(Nc2nccc(N(C)c3ccc4c(C)n(C)nc4c3)n2)cc1S(N)(=O)=O
